PMI activator – phosphomannose isomerase (human) activation. P34949. purified human PMI, coupled resazurin fluorescence, 20 min; hits give high values; 1 = vehicle control, 0 substrate-free wells. activation factor at 20 µM. 190,000 tested, 0.005% active. AID 1214;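 active = activation factor of 2 or more at 20 µM, relative to plate controls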
Target sequence (P34949 whole entry, looked up): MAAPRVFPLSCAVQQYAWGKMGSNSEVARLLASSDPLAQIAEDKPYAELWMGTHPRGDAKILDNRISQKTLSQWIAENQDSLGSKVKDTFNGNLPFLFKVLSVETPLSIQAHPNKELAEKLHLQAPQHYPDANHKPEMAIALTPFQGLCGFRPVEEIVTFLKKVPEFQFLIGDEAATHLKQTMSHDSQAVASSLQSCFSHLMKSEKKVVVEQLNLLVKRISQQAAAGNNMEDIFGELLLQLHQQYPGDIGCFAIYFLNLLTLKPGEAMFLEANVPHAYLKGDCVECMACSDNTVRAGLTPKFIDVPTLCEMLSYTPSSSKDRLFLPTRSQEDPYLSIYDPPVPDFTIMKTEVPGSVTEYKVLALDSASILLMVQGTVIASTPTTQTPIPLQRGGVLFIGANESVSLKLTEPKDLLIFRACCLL
PMI act satM6P – increases human PMI activity with near-saturating mannose 6-phosphate. AID 1216. 190,000 tested, 0.34% active. coupled PMI enzyme assay, resazurin fluorescence, 20 min; hits give high values; 1 = untreated enzyme, 0 = substrate-free blank. activation factor at 20 µM;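 active = activation factor of 2 or more at 20 µM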
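Test system: Human PMI in coupled enzyme assay | Input: 15 ng/mL PMI | Medium: HEPES-buffered pH 7.4 with magnesium and detergent | Compound: One concentration, 20 µM, in 1% DMSO | Incubation: Enzyme reaction with compound 20 min at room temperature | Detection: Diaphorase-driven resazurin-to-resorufin fluorescence, excitation 544, emission 590 nm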
Lmaj promast – inhibitors of Leishmania major promastigote growth | Leishmania major promastigotes, resazurin fluorescence viability | inhibition, % at 10 µM | 200,000 tested, 9% active; in the data active = inhibition above about 50%;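 also: promastigotes grown with compound for 44 hours at 28 °C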
bCat KO growth – beta-catenin-lacking colon tumor cell growth suppression | 140,000 tested, 1.5% active | HCT116 beta-catenin knockout viability, CellTiter-Glo, 60 h; hits give low values | AID 818 | viability, % at 10 µM;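 active = viability at or under a set limit, the compound median less 4 SD, cut at about 6% in these data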
PTEN del growth – suppresses growth of cells with PTEN deletion | viability, % at 10 µM | 140,000 tested, 1.2% active | HCT116 PTEN-null viability, CellTiter-Glo, 60 h; hits give low values | AID 827;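 active = viability at or below a set limit, 4 SD under the median of all tested compounds, cut at about 3.7% in these data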;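 also: PTEN knockout HCT116 line with beta catenin targeted HCT116 as companion control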
Each line names hits and unclear results; the compound was inactive in the other large screens. Hits are enriched below; roughly 9.6% of the tested compounds scored in any of these assays.

Cc1ccn2c(Nc3ccccc3C)c(-c3ccncc3)nc2c1	Lmaj promast 86.0
CCN1CCN(c2cc(C)c3cc(NC(=S)N4CCCCC4)ccc3n2)CC1	Lmaj promast 58 (no result: bCat KO growth, PTEN del growth)
Cc1cc(C)n(C(=O)CNc2ccc(C)c(C)c2)n1	bCat KO growth 0.9, PTEN del growth 1.4
O=C(NCCc1c[nH]c2ccccc12)/C(=C\c1ccco1)NC(=O)c1ccco1	Lmaj promast 56
O=C(CNc1c(Br)cc(Br)cc1Br)NN=C1CCCCC1	none
COC(=O)c1ccc(CN2CCN(CC=C(C)C)C(CCO)C2)cc1 (stereo not given)	Lmaj promast 73.0 (no result: PMI activator, PMI act satM6P, bCat KO growth, PTEN del growth)
CCOc1nc(Nc2ccc(OC)c(Cl)c2)nc(OCC)n1	none
O=C1c2ccccc2C2(c3ccc(F)cc3)NCCN12 (stereo not given)	Lmaj promast 57.6 (no result: bCat KO growth, PTEN del growth)
Cc1ccc(C)c(NC(=S)N(CCN(C)C)C(C)c2ccccn2)c1 (stereo not given)	none (no result: bCat KO growth, PTEN del growth)
COc1cc(C(=O)NC(=S)N(CCc2ccccc2)CCc2ccccc2)cc(OC)c1OC	Lmaj promast 99
C1=CC2CC1CC2CN1CCN(Cc2ccccc2)CC1 (stereo not given)	Lmaj promast 95.0
c1cncc(C(c2nnnn2C2CCCCC2)N2CCCCC2)c1 (stereo not given)	none (no result: bCat KO growth, PTEN del growth)
Cc1ccc(-n2nc(C)c(/C=N/NC(=O)c3cccnc3)c2Cl)cc1	Lmaj promast 57
CCCN(CCC)c1nc(C#N)nc(N(CCC)CCC)n1	none (no result: bCat KO growth, PTEN del growth)
Cc1ccc(C)c(OCCn2c(=O)c3c(ncn3C3CCCC3)n(Cc3ccccc3)c2=O)c1	Lmaj promast 96
O=C(NCCCn1ccnc1)c1sc2cccc(F)c2c1Cl	Lmaj promast 78
Cc1cc(C)c(OCC(=O)Nc2ccccn2)c([N+](=O)[O-])c1	none
Cc1cc(C)n(CC(O)Cn2c3ccc(Cl)cc3c3cc(Cl)ccc32)c(=O)n1 (stereo not given)	none
COc1ccc(Cl)cc1Nc1nc(-c2sc(NC(=O)C(C)(C)C)nc2C)cs1	Lmaj promast 96
CCOc1ccc(C(c2nnnn2Cc2ccccc2)N2CCN(C(=O)c3ccco3)CC2)cc1 (stereo not given)	none (no result: PMI activator, PMI act satM6P, bCat KO growth, PTEN del growth)
O=C(Cc1c(Sc2ccccc2)c2ccccc2n1Cc1ccccc1)NCCO	Lmaj promast 58
O=C(CCc1ccccc1)N1CCN(c2ccccn2)CC1	Lmaj promast 51.9
Cc1ccccc1C1CCCN(Cc2nc(CC3CC3)no2)C1 (stereo not given)	none (no result: bCat KO growth, PTEN del growth)
COc1cc(C)ccc1OCCOc1ccccc1Cl	none
Cc1ccc(C)c(S(=O)(=O)N2CCCOC2CNC(=O)C(=O)NCc2ccncc2)c1 (stereo not given)	none (no result: bCat KO growth, PTEN del growth)
O=C(Nc1ccc(NC(=S)NC(=O)c2ccccc2F)cc1)c1cccs1	Lmaj promast 95.7 (no result: bCat KO growth, PTEN del growth)
OCCC1CN(Cc2cccn2-c2ccccn2)CCN1C1CCCCC1 (stereo not given)	none (no result: bCat KO growth, PTEN del growth)
Nc1n[nH]c(N)c1N=Nc1ccc2c(c1)OCO2	none (no result: bCat KO growth, PTEN del growth)
CC12CCC(C(=O)Nc3cccc4ccccc34)(C1Br)C2(C)C (stereo not given)	none
Cc1ccc(Cl)cc1Nc1nc(-c2sc(NC(=O)c3ccccc3)nc2C)cs1	Lmaj promast 50
Cc1ccc(NC(=S)N(Cc2cccs2)Cc2cc3cccc(C)c3[nH]c2=O)cc1	Lmaj promast 92
O=S(=O)(NN1CCOCC1)c1ccc(Cl)s1	none (no result: bCat KO growth, PTEN del growth)
COCCCN(C(=S)Nc1c(C)cc(C)cc1C)C(C)c1ccccn1 (stereo not given)	Lmaj promast 52.4 (no result: bCat KO growth, PTEN del growth)
CC(=O)N1CCC(=NNc2nc3ccccc3[nH]2)CC1	none (no result: bCat KO growth, PTEN del growth)
O=C(NNc1ccc([N+](=O)[O-])cc1)c1ccccc1Cl	none (no result: bCat KO growth, PTEN del growth)
O=C(c1cc(Cl)nc2ccccc12)N1CCc2ccccc2C1	none (no result: bCat KO growth, PTEN del growth)
Cn1c(C(=O)NCCN2CCOCC2)cc2sccc21	none
CC(C)Cn1c(-c2ccco2)csc1=Nc1cccnc1	Lmaj promast 58.3
O=C(COC(=O)c1ccc(CO)cc1)NCc1cccs1	none
O=C(c1ccc(Br)o1)N1CCN(c2ccc3nnc(-c4ccc(F)cc4)n3n2)CC1	none
Cc1ccc(-c2csc(N(CC3CCCO3)C(=O)c3ccco3)n2)cc1 (stereo not given)	Lmaj promast 75.8
COc1ccc(C)cc1-n1nnnc1SCc1nc2ccccc2s1	Lmaj promast 83
Fc1ccccc1CN1CCCN(C(=S)Nc2cccc(Cl)c2)C1	Lmaj promast 86 (no result: bCat KO growth, PTEN del growth)
CC(CS(=O)(=O)c1cccc2cccnc12)N1CCCCC1 (stereo not given)	none
COc1ccc(/C=N/NC(=O)c2ccccc2)cc1CN1CCN(c2ccc(F)cc2)CC1	none
Cc1cc(/C=C2\NC(=O)N(Cc3ccc(Cl)cc3)C2=O)c(C)n1C	none
O=C(C1CCN(CCCc2ccccc2)CC1)N1CCCCC1	none
CC1CCN(c2nc3ccccc3nc2N2CCC(C)CC2)CC1	none
c1ccc(C2=Nc3ccccc3SC2c2nc3ccccc3[nH]2)cc1 (stereo not given)	none
COc1ccc2oc(=O)c(/C(C)=N/Nc3nc(-c4cc(C)ccc4C)cs3)cc2c1	PMI act satM6P 2.3
CCOC(=O)c1c(NC(=O)COc2cccc3c2CCN(Cc2ccc(F)cc2)C3=O)sc2c1CCC2	none
O=C(NNc1ccc(C(F)(F)F)cc1[N+](=O)[O-])c1ccc(NS(=O)(=O)c2ccc(F)cc2)cc1	Lmaj promast 52
CCC(C)NS(=O)(=O)c1ccc(NS(=O)(=O)c2ccc(F)cc2)cc1 (stereo not given)	none
COc1ccc(Nc2nc(OC)nc(N3CCOCC3)n2)cc1	none (no result: bCat KO growth, PTEN del growth)
CC1=C(C)/C(=N/OC(=O)c2cccc([N+](=O)[O-])c2)C=CC1=O	Lmaj promast 100, bCat KO growth 1.6, PTEN del growth 1.7
COC(=O)N/N=C/c1c(C)c(C(=O)c2ccc(F)cc2)n2ccccc12	none
COc1cc(-c2cc(N)n(S(=O)(=O)c3ccc(F)cc3)n2)cc(OC)c1OC	none
CCc1ccc(NC(=O)C(C)Oc2nnc(-c3cccs3)c(-c3cccs3)n2)cc1 (stereo not given)	Lmaj promast 84
CSCc1ccc(C(=O)NCc2ccc(F)cc2)cc1	Lmaj promast 56
Cc1cc(N2CCN(C)CC2)nc2ccc(NC(=O)CCC(=O)NCCC3=CCCCC3)cc12	Lmaj promast 100 (no result: PMI activator, PMI act satM6P, bCat KO growth, PTEN del growth)
N#CCSc1nc2sc3c(c2c(=O)n1C1CCCCC1)CCCC3	Lmaj promast 56.4
CC(C)C1Nc2ccc(C(=O)O)cc2C2C=CCC21 (stereo not given)	none (no result: bCat KO growth, PTEN del growth)
Cc1cc(NC(=O)c2cccc([N+](=O)[O-])c2)n(-c2ccccc2)n1	none
O=C(NCc1n[nH]c(=S)n1-c1ccc(Br)cc1)c1ccc(S(=O)(=O)N2CCOCC2)cc1	none (no result: bCat KO growth, PTEN del growth)
O=C(N/N=C/c1ccc2c(c1)OCO2)c1sc2cc(Cl)ccc2c1Cl	PTEN del growth 2.1
Cc1ccc(N/C(N)=N/c2nc(C)cc(N3CCCCC3)n2)c(C)c1	Lmaj promast 100 (no result: bCat KO growth, PTEN del growth)
O=C(CNC(=O)c1ccccc1Cl)N/N=C/c1ccc([N+](=O)[O-])s1	Lmaj promast 99
CC1(C)CC(=O)c2sc(NC(=O)c3ccc4ncsc4c3)nc2C1	none
FC(F)(F)c1cccc(N2CCN(CC3CC4C=CC3C4)CC2)c1 (stereo not given)	Lmaj promast 82.0
CC(C)C(=O)Nc1ccccc1C(=O)OCC(=O)c1ccc2c(c1)OCCO2	none
COc1cccc(CN(C)CC(=O)Nc2cccc3ccccc23)c1	none (no result: bCat KO growth, PTEN del growth)
O=C(NCc1ccccc1)C(=O)NCC(c1ccco1)N1CCN(c2ccccc2F)CC1 (stereo not given)	none (no result: bCat KO growth, PTEN del growth)

Compound activity as filed in PubChem BioAssay.
